The values below come from ChEMBL document CHEMBL4011654, “Mitochondria-Targeted Lupane Triterpenoid Derivatives and Their Selective Apoptosis-Inducing Anticancer Mechanisms” (J Med Chem, 2017).

One data set deals with HL-60. Briefly: Cytotoxicity against human HL60 cells assessed as cell growth inhibition after 48 hrs by MTT assay. In kind it is functional, cell-based. To be noted: HL-60, 48 h. The method in brief:
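Suspension cells seeded at 5000/well (HL-60 in IMDM, K562 in RPMI, both with 10% FBS) and treated. MTT then added for 4 h at 37 °C; plates centrifuged at 3000 rpm for 30 min, medium removed, DMSO added, OD570 read. IC50 taken as concentration giving 50% growth inhibition; triplicate.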

For the next data set, the system named is L02. Briefly: Cytotoxicity against human HL-7702 cells assessed as cell growth inhibition after 48 hrs by MTT assay. Particulars: L02, 48 h. It counts as cell-based. The method in brief: (§1)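 Adherent cells seeded at 5000/well, left 16−24 h, then exposed 48 h at 37 °C, 5% CO2 in RPMI with 10% FBS. Medium refreshed, MTT added for 4 h at 37 °C, medium removed, formazan dissolved in DMSO, OD570 read. IC50 taken as concentration inhibiting growth by 50%; triplicate.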

The subject of data set [1] is K562. Put plainly: Induction of apoptosis in human K562 cells assessed as early apoptotic cells at 0.4 uM after 48 hrs by Annexin V-FITC/propidium iodide-staining based flow cytometric analysis (reference value: 0.92 to 1.45%). It counts as functional. The method in brief:
(§2)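 K562 seeded at 4 × 10^5 cells/well, 12 h, then exposed 48 h. Cells washed in ice-cold PBS, suspended in binding buffer, stained with annexin V-FITC and PI for 15 min at room temperature in the dark, and read by flow cytometry within 1 h. Cells counted as early/late apoptotic as % of total; n = 3.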

In data set [2] the test system is K562. Briefly: Induction of mitochondrial membrane depolarization in human K562 cells assessed as cell with intact mitochondrial membrane potential at 1 uM after 48 hrs by JC-1 staining based flow cytometric analysis (reference value: 97.63 to 97.67%). In kind it is functional. The method in brief:
(§3)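 K562 seeded at 4 × 10^5 cells/well, after 12 h treated 48 h. Cells washed in ice-cold PBS, loaded with JC-1 ([…]) at 37 °C for 15 min, rinsed, and analysed by flow cytometry (% cells with red aggregates) and fluorescence microscopy (red aggregates vs green monomers).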

Data set [3] deals with K562. Briefly: Induction of apoptosis in human K562 cells assessed as necrotic cells at 0.8 uM after 48 hrs by Annexin V-FITC/propidium iodide-staining based flow cytometric analysis (reference value: 0.13 to 0.27%). In kind it is functional. Put shortly:
as §2

The test system of a further data set is HepG2. Briefly: Cytotoxicity against human HepG2 cells assessed as cell growth inhibition after 48 hrs by MTT assay. To be noted: HepG2, 48 h. In kind it is functional, cell-based. The method in brief: as §1
Data set [4] in a line: Drug uptake in mitochondria of human K562 cells at 10 uM after 4 hrs by RP-HPLC analysis relative to betulin. It counts as ADME. Put shortly: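 K562 exposed to 10 μM compound or betulin for 4 h, washed, mitochondria isolated by kit, pellet extracted twice with dichloromethane/methanol (2:1). Residue assayed by RP-HPLC on C18: betulin in 100% acetonitrile, detection 220 nm; conjugate in 80% acetonitrile with 0.1% formic acid, detection 267 nm. Amounts normalised to protein; n = 3.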

In data set [5] the test system is K562. Briefly: Induction of apoptosis in human K562 cells assessed as late apoptotic cells at 0.8 uM after 48 hrs by Annexin V-FITC/propidium iodide-staining based flow cytometric analysis (reference value: 2.25 to 2.67%). It counts as functional. The method in brief:
as §2

For data set [6], the system named is K562. Briefly: Induction of apoptosis in human K562 cells assessed as late apoptotic cells at 1.2 uM after 48 hrs by Annexin V-FITC/propidium iodide-staining based flow cytometric analysis (reference value: 2.25 to 2.67%). In kind it is functional. The method in brief: as §2
For data set [7], the system named is K562. Briefly: Induction of mitochondrial membrane depolarization in human K562 cells assessed as cells with mitochondrial membrane potential loss at 4 uM after 48 hrs by JC-1 staining based flow cytometric analysis (reference value: 1.89 to 2.23%). It counts as functional.
The subject of data set [8] is K562. Briefly: Induction of apoptosis in human K562 cells assessed as upregulation of cleaved PARP up to 4 uM after 48 hrs by Western blot analysis. In kind it is functional, cell-based.
For data set [9], the system named is K562. Put plainly: Decrease in mitochondrial membrane potential in human K562 cells at 1 to 2 uM after 48 hrs by JC-1 staining based fluorescence microscopic analysis. In kind it is functional, cell-based. The method in brief: as §3

Activity calls are given as the source filed them. The calls are words filed in the database; no cut-off is given here.

`C=C(C)[C@@H]1CC[C@]2(COC(=O)CCCC[P+](c3ccccc3)(c3ccccc3)c3ccccc3)CC[C@]3(C)[C@H](CC[C@@H]4[C@@]5(C)CC[C@H](O)C(C)(C)[C@@H]5CC[C@]43C)[C@@H]12.[Br-]`: the IC50 amounted to 600 nM in the data set with HL-60, 6620 nM in the data set with L02 and 1090 nM in the data set on HepG2. Further, the Activity in the data set on K562 [1] was 6.68%; in the data set with K562 [2], 93.08%; with K562 [3], 3.7%; in the data set on K562 [5] it was 20.57%; in the data set with K562 [6], 38.25%; in the data set with K562 [7], 61.4%. For the same molecule, in [4], the “fold change (FC)” value was determined as 3.4. In addition, the outcome in the data set on K562 [8] and in the data set with K562 [9] was Active.
